Measured values as given in ChEMBL document CHEMBL1130124, “Synthesis and opioid activity of [D-Pro10]dynorphin A-(1-11) analogues with N-terminal alkyl substitution” (J Med Chem, 1997).

Columns and labels:
Cavia porcellus [1] = organism: Cavia porcellus; test: Opioid antagonist activity in guinea pig ileum assay; type: functional; details: read-out: pA2 (converted)
How it was run: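 Guinea pig ileum antagonism: tissue incubated 10 min with peptide (10 μM where stated), then given […]. Shift measured relative to the agonist IC50 obtained without test peptide.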

[2] = IC50 ratio measured as the IC50(presence of 50 uM of Gpp(NH)p)/IC50 (absence of 50 uM of Gpp(NH)p).
How it was run: (§1)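 Guinea pig cerebellar membranes prepared in 50 mM Tris pH 7.4. [3H]diprenorphine at 0.3 nM final, 60 min at 25 °C, with 10 μM bestatin, 1 mM Leu-Leu and 100 nM DAMGO. Run without or with 120 mM NaCl plus 50 μM Gpp(NH)p. Nonspecific binding with 1 μM Dyn A-(1–13)NH2. Filtration over polyethyleneimine-soaked filters; shift expressed as IC50(+)/IC50(–).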

[3] = biological target: T1, Kappa-type opioid receptor (Cavia porcellus, UniProt P41144); test: Binding affinity towards Opioid receptor kappa 1 using [3H]diprenorphine as radioligand in guinea pig cerebellar membrane in absence of 120 mM NaCl + 50 uM Gpp(NH)p; type: cell membranes, Cerebellum; how it was run: as §1
T1 sequence (P41144 whole entry): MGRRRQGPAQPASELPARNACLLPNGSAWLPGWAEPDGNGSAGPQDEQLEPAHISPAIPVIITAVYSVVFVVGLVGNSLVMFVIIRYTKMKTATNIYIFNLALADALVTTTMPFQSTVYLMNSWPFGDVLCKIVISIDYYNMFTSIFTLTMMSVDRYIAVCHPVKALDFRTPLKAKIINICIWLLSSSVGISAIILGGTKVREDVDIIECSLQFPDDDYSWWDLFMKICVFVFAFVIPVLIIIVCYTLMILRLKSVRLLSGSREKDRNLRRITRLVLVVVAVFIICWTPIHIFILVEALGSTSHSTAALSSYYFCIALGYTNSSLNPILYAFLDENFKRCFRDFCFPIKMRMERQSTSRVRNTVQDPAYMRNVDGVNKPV

Cavia porcellus [4] = organism: Cavia porcellus; test: The opioid activity by guinea pig ileum assay; type: functional
How it was run: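 Guinea pig ileum twitch assay with cumulative peptide additions to the bath. IC50 values are means from three to six replicates using tissues from different animals.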

[5] = biological target: T1, Kappa-type opioid receptor; test: Binding affinity towards Opioid receptor kappa 1 using [3H]diprenorphine as radioligand in guinea pig cerebellar membrane in presence of 120 mM NaCl + 50 uM Gpp(NH)p; type: cell membranes, Cerebellum; how it was run: as §1
[6] = biological target: T2, Opioid receptors; mu/kappa/delta (Homo sapiens) (UniProt P41145+P41143+P35372); test: Ki ratio is measured as the Ki values of kappa/mu/delta receptors; 1/480/27900; type: protein assay
T2 sequence (P35372 whole entry, looked up): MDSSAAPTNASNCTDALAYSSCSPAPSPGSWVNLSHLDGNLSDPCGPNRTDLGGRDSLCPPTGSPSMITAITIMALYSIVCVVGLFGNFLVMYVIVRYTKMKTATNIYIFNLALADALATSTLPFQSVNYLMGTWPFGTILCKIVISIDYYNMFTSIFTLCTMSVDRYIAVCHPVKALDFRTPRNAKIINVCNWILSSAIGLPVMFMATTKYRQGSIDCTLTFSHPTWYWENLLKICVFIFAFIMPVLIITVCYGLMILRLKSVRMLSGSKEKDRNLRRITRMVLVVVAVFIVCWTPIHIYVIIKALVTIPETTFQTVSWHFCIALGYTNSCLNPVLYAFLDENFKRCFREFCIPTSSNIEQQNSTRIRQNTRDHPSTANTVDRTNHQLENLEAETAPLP
T2 sequence (P41143 whole entry, looked up): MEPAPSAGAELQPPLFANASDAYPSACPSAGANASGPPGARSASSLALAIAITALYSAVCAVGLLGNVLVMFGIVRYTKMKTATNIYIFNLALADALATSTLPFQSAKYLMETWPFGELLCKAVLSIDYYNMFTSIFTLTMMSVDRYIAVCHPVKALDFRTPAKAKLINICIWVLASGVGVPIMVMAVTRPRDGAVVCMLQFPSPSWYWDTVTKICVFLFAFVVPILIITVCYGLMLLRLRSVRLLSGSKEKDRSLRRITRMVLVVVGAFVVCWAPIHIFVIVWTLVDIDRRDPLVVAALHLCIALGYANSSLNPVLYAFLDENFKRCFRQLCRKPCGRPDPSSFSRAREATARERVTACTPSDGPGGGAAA
T2 sequence (P41145 whole entry, looked up): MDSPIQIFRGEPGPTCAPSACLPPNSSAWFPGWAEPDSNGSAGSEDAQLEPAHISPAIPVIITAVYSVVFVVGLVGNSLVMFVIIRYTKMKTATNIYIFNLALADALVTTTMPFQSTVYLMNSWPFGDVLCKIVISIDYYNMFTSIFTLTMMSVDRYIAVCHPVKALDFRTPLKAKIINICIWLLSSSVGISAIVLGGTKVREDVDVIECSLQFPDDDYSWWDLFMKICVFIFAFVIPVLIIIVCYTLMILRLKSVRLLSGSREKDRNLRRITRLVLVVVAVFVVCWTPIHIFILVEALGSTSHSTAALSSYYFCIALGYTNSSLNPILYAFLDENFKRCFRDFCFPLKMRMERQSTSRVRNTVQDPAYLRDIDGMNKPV
How it was run: (§2)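 Rat forebrain membranes in 50 mM Tris pH 7.7, incubated 5 h at 4 °C. Final 10 μM bestatin, 30 μM captopril and 50 μM L-leucyl-L-leucine. Nonspecific binding defined with 10 μM levorphanol ([3H]DAMGO) or 10 μM unlabeled DPDPE ([3H]DPDPE). Competition curves fitted by nonlinear regression. IC50 converted to Ki by Cheng–Prusoff with KD 0.314 nM (DAMGO) and 7.63 nM (DPDPE). Ratios use the lowest Ki as denominator.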

[7] = biological target: Delta-type opioid receptor (Rattus norvegicus, UniProt P33533); test: Affinity against Opioid receptor delta 1 was determined by measuring the inhibition of [3H]DPDPE binding to rat forebrain membranes; type: cell membranes, Membrane
Sequence of Delta-type opioid receptor (P33533 whole entry): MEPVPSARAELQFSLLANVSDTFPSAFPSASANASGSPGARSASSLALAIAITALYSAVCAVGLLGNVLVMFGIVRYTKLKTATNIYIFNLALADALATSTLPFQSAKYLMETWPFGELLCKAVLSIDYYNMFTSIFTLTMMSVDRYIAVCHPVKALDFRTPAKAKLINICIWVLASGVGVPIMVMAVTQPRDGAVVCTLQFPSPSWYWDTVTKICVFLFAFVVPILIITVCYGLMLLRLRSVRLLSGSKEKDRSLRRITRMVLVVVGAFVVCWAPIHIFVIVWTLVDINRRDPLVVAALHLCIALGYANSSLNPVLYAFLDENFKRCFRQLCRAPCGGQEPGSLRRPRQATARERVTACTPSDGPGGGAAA
How it was run: as §2, with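 “regression.” for “regression. IC50 converted to Ki by Cheng–Prusoff with KD 0.314 nM (DAMGO) and 7.63 nM (DPDPE).”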

[8] = biological target: T2, Opioid receptors; mu/kappa/delta (Homo sapiens); test: Ki ratio is measured as the Ki values of kappa/mu/delta receptors; 1/8.8/41; type: protein assay; how it was run: as §2
[9] = biological target: T1, Kappa-type opioid receptor; test: Affinity against Opioid receptor kappa 2 was determined by measuring the inhibition of [3H]bremazocine binding to guinea pig cerebellar membranes; set-up: species or system Cerebellum, Membrane
[10] = biological target: T1, Kappa-type opioid receptor; test: Affinity against Opioid receptor kappa 1 was determined by measuring the inhibition of [3H]U-69593 binding to guinea pig […]
[11] = biological target: Kappa-type opioid receptor (Homo sapiens) (UniProt P41145); test: Ki ratio is measured as the Ki values of kappa-1/kappa.2/kappa.3 receptors; 1/233/5.3
Sequence of Kappa-type opioid receptor (Homo sapiens) (P41145 whole entry): as the sequence (P41145 whole entry, looked up) above
How it was run: (§3)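 Hartley guinea pig whole-brain homogenate in 50 mM Tris-HCl pH 7.7 (6.67 mg wet tissue/mL; 5 mM EDTA for NalBzoH). Radioligands ~1 nM: [3H]U69,593 (κ1); [3H]bremazocine plus 100 nM DAMGO, DSLET and U69,593 (κ2); [3H]NalBzoH plus 100 nM U69,593 (κ3). Test peptide 10⁻⁵–10⁻¹¹ M, 1 h at 25 °C, with bacitracin/bestatin/thiorphan. Nonspecific binding: 1 μM U69,593, 10 μM bremazocine or NalBzoH. Filtration; Ki via Cheng–Prusoff.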

[12] = biological target: T1, Kappa-type opioid receptor; test: Affinity against Opioid receptor kappa 3 was determined by measuring the inhibition of [3H]NalBzoH binding to […]
Mu-type opioid receptor = Mu-type opioid receptor (Rattus norvegicus, UniProt P33535); test: Affinity against Opioid receptor mu 1 was determined by measuring the inhibition of [3H]DAMGO binding to rat forebrain membranes; type: cell membranes, Membrane
Sequence of Mu-type opioid receptor (P33535 whole entry): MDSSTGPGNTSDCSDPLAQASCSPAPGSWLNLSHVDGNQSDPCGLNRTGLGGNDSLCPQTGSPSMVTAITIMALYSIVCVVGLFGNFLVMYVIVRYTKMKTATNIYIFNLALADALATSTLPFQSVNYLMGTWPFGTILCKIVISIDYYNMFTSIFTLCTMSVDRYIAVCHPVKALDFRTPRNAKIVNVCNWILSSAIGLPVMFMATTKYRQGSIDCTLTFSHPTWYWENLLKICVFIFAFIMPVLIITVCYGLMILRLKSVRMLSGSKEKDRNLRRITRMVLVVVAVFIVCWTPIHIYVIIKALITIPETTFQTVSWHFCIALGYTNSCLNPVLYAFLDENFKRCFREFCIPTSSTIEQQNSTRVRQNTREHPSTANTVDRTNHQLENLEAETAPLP
How it was run: as §2, with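 “regression.” for “regression. IC50 converted to Ki by Cheng–Prusoff with KD 0.314 nM (DAMGO) and 7.63 nM (DPDPE).”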

[13] = biological target: T1, Kappa-type opioid receptor; test: Affinity against Opioid receptor kappa 1 was determined by measuring the inhibition of [3H]bremazocine binding to guinea pig cerebellar membranes
How it was run: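 Guinea pig cerebellar membranes with [3H]bremazocine in 20 mM HEPES pH 7.4, 3 h at 4 °C. 100 nM DAMGO and 100 nM bestatin present; nonspecific binding with 10 μM Dyn A-(1–13)NH2. Competition curves fitted by nonlinear regression. Selectivity ratios use the lowest Ki as denominator.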

[14] = biological target: T2, Opioid receptors; mu/kappa/delta (Homo sapiens); test: Ki ratio is measured as the Ki values of kappa/mu/delta receptors; 1/21/880; type: protein assay; how it was run: as §2
[15] = biological target: Kappa-type opioid receptor (Homo sapiens) (UniProt P41145); test: Ki ratio is measured as the Ki values of kappa-1/kappa.2/kappa.3 receptors; 1/150/17; how it was run: as §3

SMILES | Kb (Cavia porcellus [1]) [nM] | Ratio [2] | IC50 [3] [nM] | IC50 (Cavia porcellus [4]) [nM] | IC50 [5] [nM] | Ki [7] [nM] | other results
CC[C@H](C)[C@H](NC(=O)[C@H](CCCN=C(N)N)NC(=O)[C@H](CCCN=C(N)N)NC(=O)[C@H](CC(C)C)NC(=O)[C@H](Cc1ccccc1)NC(=O)CNC(=O)CNC(=O)[C@@H](N)Cc1ccc(O)cc1)C(=O)N[C@@H](CCCN=C(N)N)C(=O)N1CCC[C@@H]1C(=O)N[C@@H](CCCCN)C(=O)O | 63.1 | – | – | – | – | – | –
CC[C@H](C)[C@H](NC(=O)[C@H](CCCN=C(N)N)NC(=O)[C@H](CCCN=C(N)N)NC(=O)[C@H](CC(C)C)NC(=O)[C@H](Cc1ccccc1)NC(=O)CNC(=O)CNC(=O)[C@H](Cc1ccc(O)cc1)NCC1CC1)C(=O)N[C@@H](CCCN=C(N)N)C(=O)N1CCCC1C(=O)N[C@@H](CCCCN)C(=O)O (stereo in doubt) | 50.1 | 66.9 | 0.41 | 2.16 | 27.1 | 558 | Ki ratio [6]: kappa/delta/mu
C=CCN(CC=C)[C@@H](Cc1ccc(O)cc1)C(=O)NCC(=O)NCC(=O)N[C@@H](Cc1ccccc1)C(=O)N[C@@H](CC(C)C)C(=O)N[C@@H](CCCN=C(N)N)C(=O)N[C@@H](CCCN=C(N)N)C(=O)N[C@H](C(=O)N[C@@H](CCCN=C(N)N)C(=O)N1CCCC1C(=O)N[C@@H](CCCCN)C(=O)O)[C@@H](C)CC (stereo in doubt) | – | 3.03 | 21.3 | > 3000 | 64.6 | 149 | Ki ratio [8]: kappa/mu/delta; IC50 [9]: 4970 nM; Ki [10]: 21.3 nM; Ki ratio [11]: kappa/delta/mu; Ki [12]: 113 nM
CC[C@H](C)[C@H](NC(=O)[C@H](CCCN=C(N)N)NC(=O)[C@H](CCCN=C(N)N)NC(=O)[C@H](CC(C)C)NC(=O)[C@H](Cc1ccccc1)NC(=O)CNC(=O)CNC(=O)[C@H](Cc1ccc(O)cc1)N(Cc1ccccc1)Cc1ccccc1)C(=O)N[C@@H](CCCN=C(N)N)C(=O)N1CCCC1C(=O)N[C@@H](CCCCN)C(=O)O (stereo in doubt) [listing 1 of 3 here] | – | – | 43.2 | – | 391 | 2770 | Ki (Mu-type opioid receptor): 128 nM; Ki [13]: 3.66 nM
CC[C@H](C)[C@H](NC(=O)[C@H](CCCN=C(N)N)NC(=O)[C@H](CCCN=C(N)N)NC(=O)[C@H](CC(C)C)NC(=O)[C@H](Cc1ccccc1)NC(=O)CNC(=O)CNC(=O)[C@H](Cc1ccc(O)cc1)N(Cc1ccccc1)Cc1ccccc1)C(=O)N[C@@H](CCCN=C(N)N)C(=O)N1CCCC1C(=O)N[C@@H](CCCCN)C(=O)O (stereo in doubt) [listing 2 of 3 here] | – | 9.05 | – | – | – | – | –
CC[C@H](C)[C@H](NC(=O)[C@H](CCCN=C(N)N)NC(=O)[C@H](CCCN=C(N)N)NC(=O)[C@H](CC(C)C)NC(=O)[C@H](Cc1ccccc1)NC(=O)CNC(=O)CNC(=O)[C@H](Cc1ccc(O)cc1)N(Cc1ccccc1)Cc1ccccc1)C(=O)N[C@@H](CCCN=C(N)N)C(=O)N1CCCC1C(=O)N[C@@H](CCCCN)C(=O)O (stereo in doubt) [listing 3 of 3 here] | – | – | – | 228 | – | – | –
C=CCN[C@@H](Cc1ccc(O)cc1)C(=O)NCC(=O)NCC(=O)N[C@@H](Cc1ccccc1)C(=O)N[C@@H](CC(C)C)C(=O)N[C@@H](CCCN=C(N)N)C(=O)N[C@@H](CCCN=C(N)N)C(=O)N[C@H](C(=O)N[C@@H](CCCN=C(N)N)C(=O)N1CCCC1C(=O)N[C@@H](CCCCN)C(=O)O)[C@@H](C)CC (stereo in doubt) | 25.1 | – | – | – | – | – | –
CC[C@H](C)[C@H](NC(=O)[C@H](CCCN=C(N)N)NC(=O)[C@H](CCCN=C(N)N)NC(=O)[C@H](CC(C)C)NC(=O)[C@H](Cc1ccccc1)NC(=O)CNC(=O)CNC(=O)[C@H](Cc1ccc(O)cc1)N(CC1CC1)CC1CC1)C(=O)N[C@@H](CCCN=C(N)N)C(=O)N1CCCC1C(=O)N[C@@H](CCCCN)C(=O)O (stereo in doubt) | 50.1 | 8.79 | 3.31 | > 100000 | 29.1 | 166 | Ki ratio [14]: kappa/mu/delta; Ki (Mu-type opioid receptor): 3.9 nM; Ki ratio [15]: kappa/mu/delta; Ki [13]: 0.19 nM; IC50 [9]: 388 nM; Ki [10]: 2.61 nM; Ki [12]: 44.4 nM
